In ChEMBL document CHEMBL5724801, “EUbOPEN Chemogenomics Library - Multiplex” (2024):
Where “and” joins values, the source holds several entries; their conditions need not be identical. Equal values may be shown once.

Tested on: U2OS
Test: Multiplex assay against U2OS
Type: toxicity, cell-based
Conditions: human
Method in brief: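 Imaging took place on a CQ1 microscope at 37°C and 5% CO2 once compound had been added to live cells stained at seeding with Hoechst33342, BioTracker Green Microtubule Cytoskeleton Dye, MitoTracker Red and Annexin V Alexa Fluor 680. CellPathfinder machine-learning gating classed cells as Hoechst high-intensity objects or normal cells, classed normal cells as having healthy, pyknosed or fragmented nuclei, and classed pyknosed cells as mitotic or apoptotic. Tubulin, mitochondrial-mass and membrane-permeability phenotypes are per cents of the healthy-nucleus cells.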

[1] = 12 h, 1 µM, compound concentration 1 uM
[2] = 12 h, 10 µM, compound concentration 10 uM
[3] = 24 h, 1 µM, compound concentration 1 uM
[4] = 24 h, 10 µM, compound concentration 10 uM
[5] = 48 h, 1 µM, compound concentration 1 uM
[6] = 48 h, 10 µM, compound concentration 10 uM

CC(C)c1ccc(/C=N/NC(=O)c2ccc(O)cc2)cc1
Population Apoptotic (%) [1]: 41.67% and 26.09%
Population Fragmented Nuclei (%) [1]: 0.58% and 4.67%
Population Healthy Nuclei (%) [1]: 88.92% and 80%
Population Hoechst High Intensity Objects (%) [1]: 0%
Population Membrane Permeable-Phenotype (%) [1]: 2.62% and 5.83%
Population Mitochondria Different-Phenotype (%) [1]: 0% and 12.5%
Population Mitotic Cells (%) [1]: 58.33% and 73.91%
Population Normal (%) [1]: 100%
Population Pyknosed Nuclei (%) [1]: 10.5% and 15.33%
Population Tubulin-Different-Phenotype (%) [1]: 1.64% and 1.67%
Total Cell Count [1]: 343 and 150
Population Apoptotic (%) [2]: 32.5% and 45%
Population Fragmented Nuclei (%) [2]: 1.02% and 0%
Population Healthy Nuclei (%) [2]: 88.75% and 85.4%
Population Hoechst High Intensity Objects (%) [2]: 0%
Population Membrane Permeable-Phenotype (%) [2]: 2.88% and 2.56%
Population Mitochondria Different-Phenotype (%) [2]: 0% and 5.98%
Population Mitotic Cells (%) [2]: 67.5% and 55%
Population Normal (%) [2]: 100%
Population Pyknosed Nuclei (%) [2]: 10.23% and 14.6%
Population Tubulin-Different-Phenotype (%) [2]: 2.59% and 0%
Total Cell Count [2]: 391 and 137
Population Apoptotic (%) [3]: 30.95% and 46.15%
Population Fragmented Nuclei (%) [3]: 2.35% and 1.61%
Population Healthy Nuclei (%) [3]: 88.68% and 84.41%
Population Hoechst High Intensity Objects (%) [3]: 0%
Population Membrane Permeable-Phenotype (%) [3]: 1.69% and 3.18%
Population Mitochondria Different-Phenotype (%) [3]: 0.48% and 8.92%
Population Mitotic Cells (%) [3]: 69.05% and 53.85%
Population Normal (%) [3]: 100%
Population Pyknosed Nuclei (%) [3]: 8.97% and 13.98%
Population Tubulin-Different-Phenotype (%) [3]: 1.69% and 0.64%
Total Cell Count [3]: 468 and 186
Population Apoptotic (%) [4]: 51.02% and 50%
Population Fragmented Nuclei (%) [4]: 1.12% and 2.26%
Population Healthy Nuclei (%) [4]: 89.72% and 86.44%
Population Hoechst High Intensity Objects (%) [4]: 0%
Population Membrane Permeable-Phenotype (%) [4]: 1.88% and 2.61%
Population Mitochondria Different-Phenotype (%) [4]: 0% and 3.92%
Population Mitotic Cells (%) [4]: 48.98% and 50%
Population Normal (%) [4]: 100%
Population Pyknosed Nuclei (%) [4]: 9.16% and 11.3%
Population Tubulin-Different-Phenotype (%) [4]: 1.25% and 0%
Population Apoptotic (%) [5]: 38.46% and 51.11%
Population Fragmented Nuclei (%) [5]: 2.73% and 1.73%
Population Healthy Nuclei (%) [5]: 87.74% and 85.3%
Population Hoechst High Intensity Objects (%) [5]: 0.1% and 0%
Population Membrane Permeable-Phenotype (%) [5]: 0.6% and 3.04%
Population Mitochondria Different-Phenotype (%) [5]: 0.12% and 6.42%
Population Mitotic Cells (%) [5]: 61.54% and 48.89%
Population Normal (%) [5]: 99.9% and 100%
Population Pyknosed Nuclei (%) [5]: 9.54% and 12.97%
Population Tubulin-Different-Phenotype (%) [5]: 0.6% and 1.35%
Total Cell Count [5]: 955 and 347
Population Apoptotic (%) [6]: 46.51% and 53.12%
Population Fragmented Nuclei (%) [6]: 4.03% and 1.37%
Population Healthy Nuclei (%) [6]: 87.3% and 87.67%
Population Hoechst High Intensity Objects (%) [6]: 0%
Population Membrane Permeable-Phenotype (%) [6]: 1.15% and 3.52%
Population Mitochondria Different-Phenotype (%) [6]: 0% and 5.47%
Population Mitotic Cells (%) [6]: 53.49% and 46.88%
Population Normal (%) [6]: 100%
Population Pyknosed Nuclei (%) [6]: 8.67% and 10.96%
Population Tubulin-Different-Phenotype (%) [6]: 1.39% and 0%

Cn1cnc(-c2cnc(O[C@H]3CCN(C(=O)Cc4ccc(OC(F)(F)F)cc4)C[C@H]3F)c(C(N)=O)c2)c1
Population Apoptotic (%) [1]: 46.88% and 25%
Population Healthy Nuclei (%) [1]: 91.05% and 84.18%
Population Hoechst High Intensity Objects (%) [1]: 0%
Population Mitotic Cells (%) [1]: 53.12% and 75%
Population Normal (%) [1]: 100%
Population Pyknosed Nuclei (%) [1]: 8.42% and 13.56%
Population Apoptotic (%) [2]: 38.46% and 23.33%
Population Healthy Nuclei (%) [2]: 82.47% and 74.67%
Population Hoechst High Intensity Objects (%) [2]: 0.26% and 0%
Population Mitotic Cells (%) [2]: 61.54% and 76.67%
Population Normal (%) [2]: 99.74% and 100%
Population Pyknosed Nuclei (%) [2]: 16.75% and 20%
Population Apoptotic (%) [3]: 37.74% and 45.16%
Population Healthy Nuclei (%) [3]: 89.71% and 85.37%
Population Hoechst High Intensity Objects (%) [3]: 0.17% and 0%
Population Mitotic Cells (%) [3]: 62.26% and 54.84%
Population Normal (%) [3]: 99.83% and 100%
Population Pyknosed Nuclei (%) [3]: 9.09% and 12.6%
Population Apoptotic (%) [4]: 46.15% and 28.21%
Population Healthy Nuclei (%) [4]: 86.69% and 75.26%
Population Hoechst High Intensity Objects (%) [4]: 0% and 0.51%
Population Mitotic Cells (%) [4]: 53.85% and 71.79%
Population Normal (%) [4]: 100% and 99.49%
Population Pyknosed Nuclei (%) [4]: 12.36% and 20.1%
Population Apoptotic (%) [5]: 32.56% and 44.19%
Population Healthy Nuclei (%) [5]: 89.01% and 86.44%
Population Hoechst High Intensity Objects (%) [5]: 0% and 0.24%
Population Mitotic Cells (%) [5]: 67.44% and 55.81%
Population Normal (%) [5]: 100% and 99.76%
Population Pyknosed Nuclei (%) [5]: 7.88% and 10.41%
Population Apoptotic (%) [6]: 53.41% and 48.57%
Population Healthy Nuclei (%) [6]: 86.7% and 85.71%
Population Hoechst High Intensity Objects (%) [6]: 0%
Population Mitotic Cells (%) [6]: 46.59% and 51.43%
Population Normal (%) [6]: 100%
Population Pyknosed Nuclei (%) [6]: 9.51% and 11.63%
